# From PubChem BioAssay
# RORa activator = activators of human nuclear receptor RORA; P35398; CHO-K1 Gal4-RORA LBD luciferase reporter, luminescence; percent increase over mock-subtracted basal signal; activation, % at 10 µM; 65,000 compounds, 1.5% hits;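 active = activation above the mean of all tested compounds plus 3 SD, cut at about 49% in these data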;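 note: 0% = DMSO-treated RORA cells and 100% = added signal equal to DMSO minus mock-transfected cells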
# SF1 activator = activates the human nuclear receptor SF-1 | Q13285 | 65,000 compounds, 1.9% hits | activation, % at 10 µM | CHO-K1 Gal4-SF-1 LBD luciferase reporter; % increase over DMSO SF-1-specific signal | AID 522;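 active = activation above the mean activation of all tested compounds plus 3 SD, cut at about 50% in these data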
# Target sequence (Q13285 whole entry, looked up, the tested form may be a part): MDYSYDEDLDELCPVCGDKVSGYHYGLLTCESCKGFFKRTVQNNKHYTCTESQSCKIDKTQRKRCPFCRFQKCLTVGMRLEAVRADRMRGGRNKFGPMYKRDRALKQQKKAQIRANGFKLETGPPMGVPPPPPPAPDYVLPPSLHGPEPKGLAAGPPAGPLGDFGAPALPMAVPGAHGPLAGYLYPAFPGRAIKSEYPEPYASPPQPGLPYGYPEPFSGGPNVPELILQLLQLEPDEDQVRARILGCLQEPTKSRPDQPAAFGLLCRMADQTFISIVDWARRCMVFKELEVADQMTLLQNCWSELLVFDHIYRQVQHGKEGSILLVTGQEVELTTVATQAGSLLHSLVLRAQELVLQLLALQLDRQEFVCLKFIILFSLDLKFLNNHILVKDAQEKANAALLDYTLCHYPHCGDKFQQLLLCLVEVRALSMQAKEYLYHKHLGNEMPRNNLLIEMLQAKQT
#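 System: CHO-K1 cells with Gal4–hSF-1 LBD chimera plus Gal4-driven luciferase; quantity: 4,000 CHO-K1 cells per well; compound: one dose, 10 µM compound, 1% DMSO; times: 20 h compound treatment, 37 °C; measured by: SteadyLite luciferase luminescence; read-out: percent activation versus DMSO; benchmarks: DMSO and mock-transfected background; replicates: one test per compound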
# JNK3 inh = inhibitors of human JNK3 kinase; 60,000 compounds, 0.61% hits; purified JNK3 kinase activity, HTS; P53779; inhibition, % at 8 µM; in the data active = inhibition above about 17%;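 note: 0% = DMSO and 100% = reference inhibitor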
# PKA kinase inh = blocks human protein kinase A activity | PKA Kemptide phosphorylation, Kinase-Glo ATP luminescence | inhibition, % at 6 µM | 65,000 compounds, 0.1% hits | AID 524;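 active = inhibition above the screen-wide mean inhibition plus 3 SD, cut at about 21% in these data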
# ROCK2 inh = ROCK2 (human) kinase inhibition | inhibition, % at 6 µM | 60,000 compounds, 0.35% hits | O75116 | purified ROCK2, Kinase-Glo ATP depletion luminescence;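 active = inhibition above the screen-wide mean inhibition plus 3 SD, cut at about 18% in these data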;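 note: plate controls were DMSO wells for no effect and Y-27632 control wells after no-enzyme background subtraction for full effect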
# mHtt clearance = mutant huntingtin protein clearance. inhibition, % at 1.5 µM. AID 853. HeLa Exon1htt(103Q)mCFP, aggregate imaging; zero = plate's median compound well. 47,000 compounds, 0.42% hits;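 active = inhibition of aggregate fluorescence above about 70%, also judged a hit by eye on the cell image, limit read from the data, passing the limit was not always enough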;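 note: cells exposed to compound for three days before fixation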
# * = called active by the depositor; · = no result given. This is a sample that favours compounds with a hit; in the whole collection about 2.9% have one here.
SMILES,RORa activator,SF1 activator,JNK3 inh,PKA kinase inh,ROCK2 inh,mHtt clearance
Cc1[nH]c2ccccc2c1Cc1n[nH]c(=S)o1,·,·,·,·,·,0
CCN(CC)S(=O)(=O)c1ccc2nc(NC(=O)c3cccs3)sc2c1,49*,25,-2,2,0,21
CCCn1c(C)cc(C(=O)COc2ncnc3sccc23)c1C,7,53*,-5,8,14,·
Nc1c(C(=O)NC2CCCC2)sc2nc(-c3cccs3)ccc12,20,60*,-2,11,4,·
O=C(CCCn1c(SCC(=O)c2ccc(Cl)cc2)nc2ccccc2c1=O)NCc1ccco1,1,-6,·,1,·,-2
CN(C)c1ccccc1C(=O)c1ccccc1N(C)C,79*,78*,-1,2,3,·
COc1ccc(OCCSc2ncn[nH]2)cc1,·,·,·,·,·,-14
COc1cccc2c(=O)c(C(=O)NCc3cccs3)c[nH]c12,26,119*,37*,7,4,11
N#C/C(=C(/O)CN1CCOCC1)c1nc2ccccc2s1,-1,-6,4,11,8,77*
Fc1cccc2sc(N3CCOCC3)nc12,3,40,1,11,3,·
Cc1ccccc1-c1nnc(-c2ccc(Cl)cc2)o1,·,·,·,·,·,-2
O=c1ccc(=O)n2n1CC(O)C2,21,8,2,14,22*,·
c1coc(CNc2ncnc3sc4c(c23)CCCCC4)c1,-9,7,11,9,18*,·
O=C(CSc1nc2ccsc2c(=O)n1NC(=O)c1ccccc1)NCc1ccco1,32,18,·,5,·,70*
CCOC(=O)c1cnn2c(C)cc(-c3ccccc3)nc12,43,65*,1,0,-3,-1
N#Cc1cc2c(nc1SCc1ccccc1)CCC2,·,·,·,·,·,-61
COc1cccc(C(=O)Nc2cccc(SC)c2)c1,51*,81*,-7,-1,6,7
CC(=NCc1cccnc1)C1=C(O)c2ccccc2C1=O,11,-11,37*,5,6,·
O=C(NC1CCCCCC1)c1cccs1,24,-2,0,14,6,-32
O=C(O)CSc1ccc2ccccc2n1,0,-9,18*,6,4,62
O=C(Nc1cccc(Cl)c1)c1ccc2c(=O)n3c(nc2c1)CCCCC3,24,59*,1,10,3,·
Cc1ccc(NC(=O)CC2S/C(=N/c3nccs3)N(C)C2=O)c(C)c1 (stereo unspecified),·,·,·,·,·,-4
CCCc1cc(C(=O)NC2CCCCC2)no1,46,54*,-2,4,1,·
O=C(O)c1cccc(OCc2ccccc2Cl)c1,24,80*,-3,-1,-1,·
Cc1cc(C)cc(-n2nnc(C(=O)NCc3ccco3)c2N)c1,10,12,2,11,8,·
SMILES,RORa activator,SF1 activator,JNK3 inh,PKA kinase inh,ROCK2 inh,mHtt clearance
CCCCCCSc1nsc(NC(C)=O)n1,75*,21,-2,2,5,-18
COc1cccc(-c2noc(-c3cccnc3)n2)c1,86*,22,-5,-8,-4,5
Cc1ccc(-c2nnc(SCC(=O)N3CCCC3)o2)cc1,22,13,0,3,-2,-21
CCOC(=O)C1CCCN(C(=O)c2cc3c(=O)n4cccc(C)c4nc3n2C)C1 (stereo unspecified),-16,-13,0,-2,1,·
CCCc1cc2c(=O)c(-c3ccc4c(c3)OCCO4)coc2cc1OC(=O)c1ccco1,·,·,·,·,·,30
CCN(CC)c1ccc(NC(=O)C2CC3CCC2C3)cc1 (stereo unspecified),55*,50,-11,8,7,·
Clc1ccc(Cc2nnc(-c3ccccc3Br)o2)cc1,17,4,7,5,-4,·
CCn1c(Cc2cccc3ccccc23)nnc1SCC(=O)Nc1nccs1,·,·,·,·,·,51
Cc1nc(SCC(=O)NCCc2ccccc2)nc(C)c1C,·,·,·,·,·,-40
